Results collected from several papers.

Structure (SMILES) | test system | setting | quantity | value
CO[C@H]1CC[C@H](N2C(=O)CNc3ncc(-c4ccc(C(C)(C)O)nc4)nc32)CC1 | human, plasma | oral, 30 mg, multiple doses, patients | Cmax | 293 ng/mL
Cn1cc(-c2ccc(S(=O)(=O)[C@@H]3C[C@@H](C(=O)NC4(C#N)CC4)N(C(=O)C4(C(F)(F)F)CC4)C3)c(C(F)(F)F)c2)cn1 | human, plasma | oral, 600 mg, single dose, fasted, healthy volunteers | Cmax | 1300 ng/mL
CC=Cc1ccc(O)c(OC)c1 | mouse, brain | intranasal, 100 mg/kg | Tmax | 5 min
CC(C)(O)c1cn(-c2ccc(-c3cc(F)c(CO)c(S(C)(=O)=O)c3)cc2F)c(C(C)(C)c2c(Cl)cccc2Cl)n1 | male cynomolgus monkey, plasma | intravenous, 1 mg/kg, single dose | Vd | 2.9 L/kg
CC(C)(C)c1ccc(O)c(CN(Cc2cc(C(C)(C)C)ccc2O)C2CCC(NC(N)=O)CC2)c1 (centres unmarked) | male C57BL/6 mouse, brain | intraperitoneal, 5 mg/kg, single dose | Tmax | 30 min
CCc1ccc(Cc2cc([C@@H]3O[C@H](CO)[C@@H](O)[C@H](O)[C@H]3O)cc3c2CCC3)cc1 | male C57BL/6 mouse, plasma | oral, 0.3 mg/kg | Tmax | 30 min
CC(C)(O)c1cn(-c2ccc(-c3cccc(S(C)(=O)=O)c3)cc2)c(C(C)(C)c2ccccc2Cl)n1 | male cynomolgus monkey, plasma | oral, 3 mg/kg, single dose | bioavailability | 73%
COc1cc(C(=O)NC2CCN(C)CC2)c(F)cc1Nc1ncc(C(F)(F)F)c(Oc2cccc3c2C(=O)N(C)C3)n1 | human, plasma | oral, 200 mg, multiple doses, once daily, steady state, patients | Cmax | 2580 nM
CCc1nc2c(C)cc(N3CCN(CC(=O)N4CC(O)C4)CC3)cn2c1N(C)c1nc(-c2ccc(F)cc2)c(C#N)s1 | human, plasma | intravenous, 0.1 mg, single dose, fasted, healthy volunteers | Cmax | 9.37 ng/mL
C=CC(=O)N1CC2CC(n3nc(-c4ccc(C(=O)Nc5ccccn5)cc4)c4c(N)ncnc43)CC2C1 (centres unmarked) | SCID mouse, plasma | oral, 1 mg/kg | Tmax | 15 min
CN1CCC(c2ccccc2CC(C)(C)Nc2nc(N3CCOCC3)nc(-n3c(C(F)F)nc4ccccc43)n2)CC1 | cynomolgus monkey, plasma | intravenous, 2 mg/kg, single dose | Vd | 8 L/kg
CN1CCC[C@H](CN2c3ccccc3Sc3ccccc32)C1.Cl | mouse, plasma | intraperitoneal, 32 mg/kg, single dose | Tmax | 60 min
CC(C)(O)c1cn(-c2ccc(-c3cc(F)c(CO)c(S(C)(=O)=O)c3)cc2)c(C(C)(C)c2cccc(F)c2Cl)n1 | male cynomolgus monkey, plasma | intravenous, 1 mg/kg, single dose | Vd | 3.2 L/kg
Cc1nc2ccc(F)cc2n1-c1nc(N)c(F)c(Nc2ccc(C(F)(F)F)cc2)n1 | cynomolgus monkey, plasma | oral, 2 mg/kg | bioavailability | 66%
